The results in this text go back to ChEMBL document CHEMBL1139721, “Inhibition of P-glycoprotein-mediated multidrug efflux by aminomethylene and ketomethylene analogs of reversins” (Bioorg Med Chem Lett, 2006).

Peptide text beside a SMILES is read from it. * marks the point of attachment. Cbz = O=C(OCc1ccccc1)*; Boc = CC(C)(C)OC(=O)*; OcHex = C1CCC(O*)CC1; OBn = c1ccc(CO*)cc1; OtBu = CC(C)(C)O*

For this assay, the system named is K562/R7. Put plainly: Inhibition of P-glycoprotein-mediated daunorubicin efflux in K562/R7 cells at 10 uM relative to control. In kind it is cell-based. The following applies: Homo sapiens. In short, it runs like this:
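K562/R7 human leukemic cells with high P-glycoprotein expression, 1 million per mL RPMI 1640, incubated 1 h at 37 °C with daunorubicin (10 μM final) with or without inhibitor at 10 µM. Cells washed twice in ice-cold PBS, held on ice, then read by flow cytometry. Activity expressed relative to cyclosporin A (2 μM final, set as 100%). Duplicates, at least three separate experiments; SD reported.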
Regarding `CC(C)C(OC(=O)CC[C@H](NCCCC(=O)N[C@@H](CCC(=O)OCc1ccccc1)C(=O)OCc1ccccc1)C(=O)OCc1ccccc1)C(C)C`, the inhibition (commonly how much of the control response was suppressed) was found to be 54.7%.
As for `CC(C)(C)OC(=O)N[C@@H](CC(=O)OCc1ccccc1)C(=O)N[C@@H](CCCCNC(=O)OCc1ccccc1)C(=O)OC(C)(C)C` (Boc-Asp(OBn)-Lys(Cbz)-OtBu), the figure is 72.7%.
With `CC(C)(C)OC(=O)N[C@H](CN[C@@H](CCCCNC(=O)OCc1ccccc1)C(=O)OC(C)(C)C)CC(=O)OCc1ccccc1`, the inhibition was 74.1%.
Turning to `CC(C)(C)OC(=O)N[C@@H](CCC(=O)OCc1ccccc1)CN[C@@H](CCCCNC(=O)OCc1ccccc1)C(=O)OC(C)(C)C`, the inhibition was 79.1%.
`CC(C)(C)OC(=O)N[C@@H](CC(=O)OCc1ccccc1)C(=O)CCC(=O)N[C@@H](CCCCNC(=O)OCc1ccccc1)C(=O)OC(C)(C)C` registered an inhibition of 86.6%.
Under `CC(C)(C)OC(=O)N[C@@H](CCC(=O)OC1CCCCC1)C(=O)N[C@@H](CCCCNC(=O)OCc1ccccc1)C(=O)OC(C)(C)C` (Boc-Glu(OcHex)-Lys(Cbz)-OtBu) stands 85.4%; under `O=C(CCCN[C@@H](CC(=O)OCc1ccccc1)C(=O)OCc1ccccc1)N[C@@H](CCC(=O)OCc1ccccc1)C(=O)OCc1ccccc1`, 82.2%.
For the compound `O=C(CCC(=O)N[C@@H](CCC(=O)OCc1ccccc1)C(=O)OCc1ccccc1)N[C@@H](CCC(=O)OCc1ccccc1)C(=O)OCc1ccccc1`, the inhibition came out at 93.7%.
Compound `CC(C)C(OC(=O)CC[C@H](NC(=O)OC(C)(C)C)C(=O)N[C@@H](CCCCNC(=O)OCc1ccccc1)C(=O)OC(C)(C)C)C(C)C` yielded an inhibition of 52.7%.
`CC(C)C(OC(=O)CC[C@@H](C(=O)OCc1ccccc1)N(CCCC(=O)N[C@@H](CCC(=O)OCc1ccccc1)C(=O)OCc1ccccc1)CCCC(=O)N[C@@H](CCC(=O)OCc1ccccc1)C(=O)OCc1ccccc1)C(C)C` had an inhibition of 3.35%.
For the compound `O=C(CCCN[C@@H](CCC(=O)OC1CCCCC1)C(=O)OCc1ccccc1)N[C@@H](CCC(=O)OCc1ccccc1)C(=O)OCc1ccccc1`, the inhibition came out at 98.3%.
Under `O=C(CCC(=O)N[C@@H](CCC(=O)OC1CCCCC1)C(=O)OCc1ccccc1)N[C@@H](CCC(=O)OCc1ccccc1)C(=O)OCc1ccccc1` stands 94.5%.
